Columns and labels:
K562 cells = experiment: Flow cytometric analysis of cell cycle distribution; assay type: cell-based, human; details: 24 h, compound at its 24 h IC50, propidium iodide
[1] = tested on: L1210, FM3A, Molt/4 and CEM cells; experiment: Cell growth inhibitory activity, range over the four cell lines; assay type: cell-based; details: for IC50: read-out: IC50-values range against the four cell lines
Summary of the method: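 Cells incubated with test compound at 37 °C for two days (L1210, FM3A) or three days (Molt 4, CEM). Cell number counted with a Coulter counter. IC50 taken as the concentration giving 50% inhibition of proliferation, from dose–response curves. Mean ± SE of at least three independent experiments.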

[2] = tested on: murine leukemia L1210 cells; experiment: Cell growth inhibitory activity, L1210; assay type: cell-based; details: Mus musculus, L1210, 48 h, read-out: IC50 (proliferation) L1210
Summary of the method: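 Murine leukaemia L1210 cells grown with varying concentrations of test compound at 37 °C for two days; cell number counted on a Coulter counter. IC50 is the concentration inhibiting cell proliferation by 50%, taken from dose–response curves. Mean ± SE of at least three independent experiments.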

[3] = tested on: Bovine brain tubulin (colchicine site); experiment: Inhibition of [3H]colchicine binding to tubulin; details: tubulin 1 μM, colchicine 5 μM, tested compound 1 μM
[4] = tested on: murine mammary carcinoma FM3A cells; experiment: Cell growth inhibitory activity, FM3A; assay type: cell-based; details: Mus musculus, 48 h, read-out: IC50 (proliferation) FM3A

Compound	Effect on cell cycle distribution (K562 cells)	IC50 [2] [nM]	also measured
COc1ccc2c(NC(=O)CI)c(C(=O)c3cc(OC)c(OC)c(OC)c3)oc2c1 [Compound 5n, (3-iodoacetylamino-6-methoxybenzofuran-2-yl)(3,4,5-trimethoxyphenyl)methanone]	greatest percentage increase in the percentage of cells in apoptotic cells (subG0-G1 peak)	–	–
COc1cc(C(=O)c2oc3cccc(OC)c3c2N)cc(OC)c1OC [Compound 5b, (3-Amino-4-methoxybenzofuran-2-yl)(3,4,5-trimethoxyphenyl)methanone]	–	–	Fold less active than 5d in the four cell lines ([1]; antiproliferative activity relative to 5d): over 10 fold
COc1ccc(/C=C\c2cc(OC)c(OC)c(OC)c2)cc1O [CA-4 (1), combretastatin A-4]	–	2.8 ± 1.1	Colchicine binding % ± SD (inhibition of [3H]colchicine binding) [3]: 86 ± 3%
COc1ccc2c(N)c(C(=O)c3cc(OC)c(OC)c(OC)c3)[nH]c2c1 [Compound 3a]	–	970 ± 24	IC50 [4]: 1600 ± 30 nM
COc1ccc2c(N(C)C)c(C(=O)c3cc(OC)c(OC)c(OC)c3)oc2c1 [Compound 5i, (3-(Dimethylamino)-6-methoxybenzofuran-2-yl) (3,4,5-trimethoxyphenyl)methanone]	accumulation of cells in G2-M	–	IC50 [1]: 48 to 75 nM
COc1ccc2c(N)c(C(=O)c3cc(OC)c(OC)c(OC)c3)n(C)c2c1 [Compound 4a]	–	69 ± 37	IC50 [4]: 97 ± 3 nM
COc1ccc2c(N)c(C(=O)c3cc(OC)c(OC)c(OC)c3)oc2c1 [Compound 5d, (3-Amino-6-methoxybenzofuran-2-yl)(3,4,5-trimethoxyphenyl)methanone]	accumulate in late S phase	–	IC50 [1]: 87 to 430 nM
COc1ccc2c(NC(=O)CCl)c(C(=O)c3cc(OC)c(OC)c(OC)c3)oc2c1 [Compound 5l, (3-chloroacetylamino-6-methoxybenzofuran-2-yl)(3,4,5-trimethoxyphenyl)methanone]	accumulate in late S phase	–	–
